From ChEMBL document CHEMBL5724801, “EUbOPEN Chemogenomics Library - Multiplex” (2024)
Where “and” joins values, the source holds several entries; their conditions need not be identical. Equal entries are not always repeated.

Test system: Fibroblast
Assay: Multiplex assay against human fibroblast
Type: toxicity, cell-based
In short: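 Per cents of healthy-nucleus cells form the tubulin, mitochondrial-mass and membrane-permeability phenotype values. Live cells were stained at seeding with Hoechst33342, BioTracker Green Microtubule Cytoskeleton Dye, MitoTracker Red and Annexin V Alexa Fluor 680. After compound addition they were imaged on a CQ1 microscope at 37°C and 5% CO2, and CellPathfinder machine-learning gating split them into Hoechst high-intensity objects or normal cells, normal cells into healthy, pyknosed or fragmented nuclei, and pyknosed cells into mitotic or apoptotic.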

[1] = 12 h, 1 µM, compound concentration 1 uM
[2] = 12 h, 10 µM, compound concentration 10 uM
[3] = 24 h, 1 µM, compound concentration 1 uM
[4] = 24 h, 10 µM, compound concentration 10 uM
[5] = 48 h, 1 µM, compound concentration 1 uM
[6] = 48 h, 10 µM, compound concentration 10 uM

SMILES: CN1[C@@H](CC(=O)c2ccccc2)CCC[C@H]1C[C@H](O)c1ccccc1.Cl [LOBELINE HYDROCHLORIDE]
- Population Apoptotic (%) [1]: 11.11% and 18.52%
- Population Fragmented Nuclei (%) [1]: 12.29% and 4.19%
- Population Healthy Nuclei (%) [1]: 57.54% and 81.68%
- Population Hoechst High Intensity Objects (%) [1]: 0%
- Population Membrane Permeable-Phenotype (%) [1]: 3.88% and 3.21%
- Population Mitochondria Different-Phenotype (%) [1]: 13.59% and 7.05%
- Population Mitotic Cells (%) [1]: 88.89% and 81.48%
- Population Normal (%) [1]: 100%
- Population Pyknosed Nuclei (%) [1]: 30.17% and 14.14%
- Population Tubulin-Different-Phenotype (%) [1]: 15.53% and 14.1%
- Total Cell Count [1]: 179 and 191
- Population Apoptotic (%) [2]: 16.36% and 11.43%
- Population Fragmented Nuclei (%) [2]: 9.48% and 12.07%
- Population Healthy Nuclei (%) [2]: 64.45% and 72.84%
- Population Hoechst High Intensity Objects (%) [2]: 0%
- Population Membrane Permeable-Phenotype (%) [2]: 8.09% and 4.73%
- Population Mitochondria Different-Phenotype (%) [2]: 25% and 14.79%
- Population Mitotic Cells (%) [2]: 83.64% and 88.57%
- Population Normal (%) [2]: 100%
- Population Pyknosed Nuclei (%) [2]: 26.07% and 15.09%
- Population Tubulin-Different-Phenotype (%) [2]: 35.29% and 43.2%
- Total Cell Count [2]: 211 and 232
- Population Fragmented Nuclei (%) [3]: 8.95% and 0.5%
- Population Healthy Nuclei (%) [3]: 64.21% and 85.07%
- Population Hoechst High Intensity Objects (%) [3]: 0%
- Population Membrane Permeable-Phenotype (%) [3]: 3.28% and 3.51%
- Population Mitochondria Different-Phenotype (%) [3]: 11.48% and 7.02%
- Population Mitotic Cells (%) [3]: 96.08% and 82.76%
- Population Normal (%) [3]: 100%
- Population Pyknosed Nuclei (%) [3]: 26.84% and 14.43%
- Population Tubulin-Different-Phenotype (%) [3]: 28.69% and 18.13%
- Total Cell Count [3]: 190 and 201
- Population Fragmented Nuclei (%) [4]: 9.69% and 11.42%
- Population Healthy Nuclei (%) [4]: 75.77% and 77.95%
- Population Hoechst High Intensity Objects (%) [4]: 0%
- Population Membrane Permeable-Phenotype (%) [4]: 2.33% and 2.02%
- Population Mitochondria Different-Phenotype (%) [4]: 22.09% and 12.12%
- Population Mitotic Cells (%) [4]: 93.94% and 66.67%
- Population Normal (%) [4]: 100%
- Population Pyknosed Nuclei (%) [4]: 14.54% and 10.63%
- Population Tubulin-Different-Phenotype (%) [4]: 43.02% and 41.41%
- Total Cell Count [4]: 227 and 254
- Population Apoptotic (%) [5]: 23.08% and 23.53%
- Population Fragmented Nuclei (%) [5]: 9.22% and 3.83%
- Population Healthy Nuclei (%) [5]: 84.47% and 88.04%
- Population Hoechst High Intensity Objects (%) [5]: 0%
- Population Membrane Permeable-Phenotype (%) [5]: 1.15% and 1.63%
- Population Mitochondria Different-Phenotype (%) [5]: 8.62% and 3.26%
- Population Mitotic Cells (%) [5]: 76.92% and 76.47%
- Population Normal (%) [5]: 100%
- Population Pyknosed Nuclei (%) [5]: 6.31% and 8.13%
- Population Tubulin-Different-Phenotype (%) [5]: 9.2% and 7.07%
- Total Cell Count [5]: 206 and 209
- Population Apoptotic (%) [6]: 30.77% and 35.71%
- Population Fragmented Nuclei (%) [6]: 10.79% and 10.97%
- Population Healthy Nuclei (%) [6]: 83.82% and 83.12%
- Population Hoechst High Intensity Objects (%) [6]: 0%
- Population Membrane Permeable-Phenotype (%) [6]: 1.98% and 6.09%
- Population Mitochondria Different-Phenotype (%) [6]: 11.39% and 5.58%
- Population Mitotic Cells (%) [6]: 69.23% and 64.29%
- Population Normal (%) [6]: 100%
- Population Pyknosed Nuclei (%) [6]: 5.39% and 5.91%
- Population Tubulin-Different-Phenotype (%) [6]: 12.38% and 25.89%
- Total Cell Count [6]: 241 and 237
